Results on 14 molecules are retold here after ChEMBL document CHEMBL1125602, “Inhibitors of the protease from human immunodeficiency virus: design and modeling of a compound containing a dihydroxyethylene isostere insert with high binding affinity and effective antiviral activity” (J Med Chem, 1991).

Assay [1] has as its target Human immunodeficiency virus type 1 protease (Human immunodeficiency virus 1, UniProt Q72874). The assay is described as follows: Inhibitory activity against HIV-1 protease. Summed up:
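Recombinant HIV-1 protease refolded from E. coli inclusion bodies; substrate GSP (H-Val-Ser-Gln-Asn-Tyr-Pro-Ile-Val-OH) at 2.5 mM. Run at 30 °C in 100 mM sodium acetate pH 5.5 with 10% glycerol, 5% ethylene glycol, 0.1% Nonidet P-40. Inhibitor added before enzyme, five to seven concentrations. Stopped at 30 min with TFA, products by HPLC; Ki from Dixon plots.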

A short description of assay [2]: The compound was tested for its antiviral activity against vaccinia virus in CV-1 monkey cells at 10 uM. Format: functional. The note with it: Cercopithecidae.

For `CC[C@H](C)[C@H](NC(=O)[C@H](CC(C)C)[C@@H](O)[C@H](O)[C@H](CC1CCCCC1)NC(=O)[C@H](Cc1c[nH]cn1)NC(=O)COc1cccc2ccccc12)C(=O)NCc1ccccn1`, the Ki in assay [1] turned out to be 5 nM.
Still for that read-out and setting: in the case of `CC[C@H](C)[C@H](NC(=O)[C@@H](CC(C)C)[C@@H](O)[C@H](O)[C@H](CC(C)C)NC(=O)[C@H](Cc1c[nH]cn1)NC(=O)COc1cccc2ccccc12)C(=O)NCc1ccccn1` it was 220 nM.
The same measure, in the same setting: with `CC[C@H](C)[C@H](NC(=O)[C@H](C(C)C)[C@@H](O)[C@H](O)[C@H](CC(C)C)NC(=O)[C@H](Cc1c[nH]cn1)NC(=O)COc1cccc2ccccc12)C(=O)NCc1ccccn1` the figure was 5 nM.
In turn, `CC[C@H](C)[C@H](NC(=O)[C@H](C(C)C)[C@@H](O)[C@H](O)[C@H](CC1CCCCC1)NC(=O)CC1CCCCC1)C(=O)NCc1ccccn1` returned an inhibition at 10 µM in assay [2] of 80%. This molecule yielded a Ki in assay [1] of 22 nM.
In assay [1], `CC[C@H](C)[C@H](NC(=O)[C@H](C(C)C)[C@@H](O)[C@H](O)[C@H](CC1CCCCC1)NC(=O)[C@H](Cc1c[nH]cn1)NC(=O)COc1cccc2ccccc12)C(=O)NCc1ccccn1` gave a Ki of less than 1 nM.
In turn, `CC[C@H](C)[C@H](NC(=O)[C@H](C(C)C)[C@@H](O)[C@H](O)[C@H](CC1CCCCC1)NC(=O)[C@H](Cc1c[nH]cn1)NC(=O)CO)C(=O)NCc1ccccn1` yielded an inhibition at 10 µM in assay [2] of 0%. Also, in assay [1], the affinity, expressed as Ki, was 4 nM.
The corresponding values for `CC[C@H](C)[C@H](NC(=O)[C@H](C(C)C)[C@@H](O)[C@H](O)[C@H](CC1CCCCC1)NC(=O)[C@H](Cc1c[nH]cn1)NC(=O)CN)C(=O)NCc1ccccn1` are 0% and 11 nM.
On the same counts, the results for `CC[C@H](C)[C@H](NC(=O)[C@H](C(C)C)[C@@H](O)[C@H](O)[C@H](CC1CCCCC1)NC(=O)[C@H](Cc1c[nH]cn1)NC(=O)COc1ccccc1)C(=O)NCc1ccccn1` are 100% and 2 nM.
As to `CC[C@H](C)[C@H](NC(=O)[C@H](C(C)C)[C@H](O)[C@H](O)[C@H](CC(C)C)NC(=O)[C@H](Cc1c[nH]cn1)NC(=O)[C@@H](Cc1ccccc1)NC(=O)OC(C)(C)C)C(=O)NCc1ccccn1`, the affinity in assay [1] corresponds to a Ki of 500 nM.
Same read-out and setting: with `CC[C@H](C)[C@H](NC(=O)[C@H](C(C)C)[C@@H](O)[C@H](O)[C@H](CC(C)C)NC(=O)[C@H](Cc1c[nH]cn1)NC(=O)COc1ccccc1)C(=O)NCc1ccccn1` the figure was 5 nM; with `CC[C@H](C)[C@H](NC(=O)[C@H](C(C)C)[C@@H](O)[C@H](O)[C@H](CC(C)C)NC(=O)[C@H](Cc1c[nH]cn1)NC(=O)[C@@H](Cc1ccccc1)NC(=O)OC(C)(C)C)C(=O)NCc1ccccn1`, 28 nM; with `CC[C@H](C)[C@H](NC(=O)[C@@H](Cc1ccccc1)[C@@H](O)[C@H](O)[C@H](Cc1ccccc1)NC(=O)[C@H](Cc1c[nH]cn1)NC(=O)COc1cccc2ccccc12)C(=O)NCc1ccccn1`, 12 nM.
Molecule `CC[C@H](C)[C@H](NC(=O)[C@H](CC1CCCCC1)[C@@H](O)[C@H](O)[C@H](CC1CCCCC1)NC(=O)[C@H](Cc1c[nH]cn1)NC(=O)COc1cccc2ccccc12)C(=O)NCc1ccccn1` gave a Ki in assay [1] of 26 nM.
As to `CC[C@H](C)[C@H](NC(=O)[C@H](CC(C)C)[C@@H](O)[C@H](O)[C@H](CC(C)C)NC(=O)[C@H](Cc1c[nH]cn1)NC(=O)COc1cccc2ccccc12)C(=O)NCc1ccccn1`, in assay [1], the Ki came out at 7 nM.
